According to ChEMBL document CHEMBL1138267, “Identification of phosphinate dipeptide analog inhibitors directed against the Plasmodium falciparum M17 leucine aminopeptidase as lead antimalarial compounds” (J Med Chem, 2007):

Columns and labels:
[1] = Inhibition of Plasmodium falciparum recombinant M17 LAP
Outline: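 His-tagged PfLAP expressed in baculovirus-infected Sf9 cells and Ni-agarose purified. The enzyme was Co2+-activated (1 mM CoCl2, 50 mM Tris-HCl pH 8.0, 20 min) and H-Leu-NHMec hydrolysis was read at ex 370/em 460 nm, 37 °C. Ki came from Dixon plots of initial rates (26 nM enzyme, 2.5–100 µM substrate, 2.44–78.13 nM inhibitor). For time-dependent binding, Ki* came from steady-state progress curves (2 µM substrate, 19.53–312.5 nM).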

Mus musculus [2] = experiment: Toxicity in Plasmodium chabaudi chabaudi infected C57BL/6J mice (Mus musculus) at 2 mg, intraperitoneally twice daily after 7 days; format: organism-based; details: in vivo, ip, 168 h
Plasmodium falciparum [3] = experiment: Antimalarial activity after 48 hrs against Plasmodium falciparum D10 by [3H]hypoxanthine uptake; format: functional, organism-based
Plasmodium chabaudi [4] = experiment: Antimalarial activity against Plasmodium chabaudi chabaudi in C57BL/6J mice (Mus musculus) assessed as parasitemia on day 11 at 2 mg, intraperitoneally twice daily for 7 days; format: functional
Plasmodium chabaudi [5] = experiment: Antimalarial activity against Plasmodium chabaudi chabaudi in C57BL/6J mice (Mus musculus) assessed as reduction of parasitemia on day 11 at 2 mg, intraperitoneally twice daily for 7 days relative to control; format: functional; parameters: scale not given: the % may be the effect or the level left
Plasmodium falciparum [6] = experiment: Antimalarial activity after 48 hrs against multidrug-resistant Plasmodium falciparum Dd2 by [3H]hypoxanthine uptake; format: functional, organism-based
Plasmodium falciparum [7] = experiment: Antimalarial activity after 48 hrs against drug-sensitive Plasmodium falciparum 3D7 by [3H]hypoxanthine uptake; format: functional, organism-based
Mus musculus [8] = experiment: Toxicity in Plasmodium chabaudi chabaudi infected C57BL/6J mice (Mus musculus) at 0.1 mg, intraperitoneally twice daily after 4 days; format: organism-based; details: in vivo, ip, 96 h
Plasmodium chabaudi [9] = experiment: Antimalarial activity against Plasmodium chabaudi chabaudi in C57BL/6J mice (Mus musculus) assessed as parasitemia on day 14 at 0.1 mg, intraperitoneally for 4 days; format: functional
Plasmodium chabaudi [10] = experiment: Antimalarial activity against Plasmodium chabaudi chabaudi in C57BL/6J mice (Mus musculus) assessed as parasitemia on day 8 at 2 mg, intraperitoneally twice daily for 7 days; format: functional

SMILES | Ki [1] [µM] | Activity (Mus musculus [2]) | IC50 (Plasmodium falciparum [3]) [µM] | Activity (Plasmodium chabaudi [4]) [%] | Activity (Plasmodium chabaudi [5]) [%] | IC50 (Plasmodium falciparum [6]) [µM] | IC50 (Plasmodium falciparum [7]) [µM] | Activity (Mus musculus [8]) | Activity (Plasmodium chabaudi [9]) [%] | Activity (Plasmodium chabaudi [10]) [%]
N[C@H](CCc1ccccc1)P(=O)(O)C[C@@H](Cc1ccccc1)C(=O)O | 0.0132 | Non-toxic | 46 | 3.6 | 92 | 20 | 24 | Non-toxic | – | –
CCN(CC)CCCC(C)Nc1ccnc2cc(Cl)ccc12 (stereo not given) [CHLOROQUINE] | – | Non-toxic | – | – | – | – | – | Non-toxic | 6.9 | –
N[C@H](CCc1ccccc1)P(=O)(O)CCC(=O)O | 0.525 | – | > 100 | – | – | > 100 | > 100 | – | – | –
CC(C)C[C@H](CP(=O)(O)[C@H](N)CC(C)C)C(=O)O | 0.0973 | – | > 100 | – | – | > 100 | > 100 | – | – | –
N[C@H](CCc1ccccc1)P(=O)(O)C[C@@H](Cc1ccc(O)cc1)C(=O)O | 0.0104 | – | 47 | – | – | 13 | 19 | – | – | –
CC(C)C[C@H](NC(=O)[C@@H](O)[C@H](N)Cc1ccccc1)C(=O)O.Cl [BESTATIN HYDROCHLORIDE] | 0.025 | Non-toxic | 11 | – | – | 12 | 8 | Non-toxic | – | 29.7
